Test [1] has as its system L1210. Description: Antitumor activity was determined against the ic implanted L1210 lymphoid leukemia in mice by […] at 100 mg/kg (1 qd treatment schedule) dosage; 17.5-7.0. It counts as functional, Mus musculus. Summed up: (§1)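 DBA/2J mice, groups of 6 (26-32 g), got 1 × 10^5 L1210 cells ic on day 0. Dosing was ip starting 24 h later, as a sonicated solution or suspension in 0.9% NaCl with 0.5% Tween-80, over a wide dose range. Mice were followed daily until death. Median survival T/C was taken from survivors per NCI protocols, and ILS = (T/C − 1) × 100. Active range means doses giving ILS ≥25%; optimal dose means greatest ILS.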

For test [2], the system named is L1210. Description: Antitumor activity against the ic implanted L1210 lymphoid leukemia in mice expressed as optimal dose (1 qd treatment schedule) required to produce greatest increase in life span was determined. It is filed as functional, Mus musculus. Summed up: as §1
Test [3] relates to L1210. Description: Antitumor activity was determined against the ip implanted L1210 leukemia in mice by range in survival days at 200 mg/kg (treatment of 1qd schedule) dosage; Range is 12->45. It is filed as functional, Mus musculus. To be noted: route intraperitoneal. Summed up: (§2)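 DBA/2J mice, 23-28 g, in groups of 6, were inoculated ip with 1×10^6 L1210 cells on day 0. Dosing was ip starting 24 h later on the stated daily schedules. Conjugates were given as sonicated solutions and reference prodrugs as suspensions in 0.9% NaCl with 0.5% Tween-80. Mice were observed daily until death or 45 days. Median survival T/C was calculated from survivors per NCI protocols.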

In test [4] the test system is L1210. Description: Antitumor activity was determined against the ip implanted L1210 leukemia in mice by change in […] at 200 mg/kg (treatment of 1qd schedule) dosage. It is filed as functional, Mus musculus. As to conditions: route intraperitoneal. Summed up: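 DBA/2J mice, 6 per group (wt 23-28 g), inoculated ip with 1×10^6 L1210 cells on day 0. Treatment was given ip in 0.9% NaCl with 0.5% Tween-80, starting 24 h later. Weight change was taken on day 8. Mice were observed daily until death or 45 days. Median survival T/C and %ILS = (T/C − 1) × 100 came from survivors per NCI protocols, and 45-day survivors were counted.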

Test [5] relates to L1210. The test is described as follows: Antitumor activity was determined against the ic implanted L1210 lymphoid leukemia in mice by change in […] at 100 mg/kg (1 qd treatment schedule) dosage. It counts as functional, Mus musculus. Summed up:
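DBA/2J mice, 6 per group (wt 26-32 g), inoculated ic with 1×10^5 L1210 cells on day 0. Dosing ip began 24 h after inoculation, with a sonicated solution or suspension in 0.9% NaCl containing 0.5% Tween-80, given over a range of doses. Animals were followed daily until death. Body weight change, median survival T/C, and %ILS = (T/C − 1) × 100 were computed from survivors per NCI protocols.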

The subject of test [6] is L1210. The test is described as follows: Antitumor activity was determined against the ip implanted L1210 leukemia in mice by percent increase in life span at 200 mg/kg (treatment of 1qd schedule) dosage. It is filed as functional, Mus musculus. As to conditions: route intraperitoneal. Summed up: (§3)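 DBA/2J mice in groups of 6 (wt 23-28 g) were inoculated ip with 1×10^6 L1210 cells on day 0. Dosing was ip from 24 h, in 0.9% NaCl with 0.5% Tween-80 (conjugates sonicated), across a range of doses. Mice were observed daily until death or 45 days. Median T/C was computed from survivors per NCI protocols, and ILS = (T/C − 1)×100.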

Test [7] deals with L1210. The test is described as follows: Antitumor activity was determined against the ip implanted L1210 leukemia in mice by 45-day survivors in mice at 200 mg/kg (treatment of 1qd schedule) dosage. It counts as functional, Mus musculus. To be noted: route intraperitoneal. Summed up:
as §3

Test [8] concerns L1210. Description: Antitumor activity was determined against the ic implanted L1210 lymphoid leukemia in mice by range in survival days at 100 mg/kg (1 qd treatment schedule) dosage; Range is 14-18. It counts as functional, Mus musculus.
For test [9], the system named is L1210. Description: Antitumor activity against ip implanted L1210 leukemia in mice expressed as active dose range (1 qd treatment schedule) required to produce increase in life span by >25% was determined; Range is 100-250. It is filed as functional, Mus musculus. Summed up:
(§4)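 DBA/2J mice, groups of 6 (23-28 g), were inoculated ip with 1 × 10^6 L1210 cells on day 0. Dosing was ip from 24 h, in 0.9% NaCl with 0.5% Tween-80 (sonicated solution or suspension). Mice were observed daily until death or day 45. Median survival T/C followed NCI protocols, and ILS = (T/C − 1) × 100. Active range means doses giving ILS ≥25%; optimal dose means greatest ILS.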

The subject of test [10] is L1210. Description: Antitumor activity was determined against the ip implanted L1210 leukemia in mice by median survival time at 200 mg/kg (treatment of 1qd schedule) dosage; 17.5/7.0. To be noted: route intraperitoneal.
The subject of test [11] is L1210. The test is described as follows: Antitumor activity against the ip implanted L1210 leukemia in mice expressed as optimal dose (1 qd treatment schedule) required to produce greatest increase in life span was determined. It is filed as functional, Mus musculus. Summed up: as §4
In test [12] the test system is P388. Description: Antitumor activity was determined against the ip implanted P388 leukemia in mice by range in survival days at 100 mg/kg (treatment of 1qd schedule) dosage; Range is 28->45. To be noted: route intraperitoneal.
In test [13] the test system is P388 leukemia (mouse). The test is described as follows: Antitumor activity was determined against the ip implanted P388 leukemia in mice by 45-day survivors in mice at 100 mg/kg (treatment of 1qd schedule) dosage. To be noted: route intraperitoneal.
In test [14] the test system is P388. Description: Antitumor activity was determined against the ip implanted P388 leukemia in mice by percent median survival rate (treated/control) at 100 mg/kg (treatment of 1qd schedule) dosage; >45.0/12.0. As to conditions: route intraperitoneal.
The test system of test [15] is P388. Description: Antitumor activity against the ip implanted P388 leukemia in mice expressed as optimal dose (1 qd treatment schedule) required to produce greatest increase in life span was determined. It counts as functional, Mus musculus. Summed up:
(§5)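 P388 leukemia: 1 × 10^6 cells were given ip on day 0 to DBA/2J mice, groups of 6 (23-33 g). Treatment was ip from 24 h after inoculation, vehicle 0.9% NaCl with 0.5% Tween-80. Mice were observed daily until death or 45 days. Median survival T/C was calculated from survivors per NCI protocols, and ILS = (T/C − 1) × 100. Active range means doses giving ILS ≥25%; optimal dose means greatest ILS.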

For test [16], the system named is P388. The test is described as follows: Antitumor activity was determined against the ip implanted L1210 leukemia in mice by change in […] at 100 mg/kg (treatment of 1qd schedule) dosage. As to conditions: route intraperitoneal, in the assay text read “P388 leukemia” for “L1210 leukemia”. It is filed as functional, Mus musculus.
Test [17] relates to P388. Description: Antitumor activity was determined against the ip implanted P388 leukemia in mice by percent increase in life span at 100 mg/kg (treatment of 1qd schedule) dosage. As to conditions: route intraperitoneal.
Test [18] deals with L1210. The test is described as follows: Antitumor activity was determined against the ic implanted L1210 lymphoid leukemia in mice by percent increase in life span at 100 mg/kg (1 qd treatment schedule) dosage. It counts as functional, Mus musculus. Summed up: as §1
For test [19], the system named is P388. Description: Antitumor activity against ip implanted P388 leukemia in mice expressed as active dose range (1 qd treatment schedule) required to produce increase in life span by >25% was determined; Range is 50-100. It is filed as functional, Mus musculus. Summed up:
as §5

For test [20], the system named is CML/BC. Description: Compound was tested for the inhibition of CML/BC(chronic myeloid leukemia, blast crisis). It counts as functional, cell-based. As to conditions: Homo sapiens. Summed up: (§6)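 Human leukemia and solid tumor cells in culture were exposed to compound for 48 h. Viability was scored by trypan blue dye exclusion. IC50 (50% inhibition) was estimated from response curves of three separate experiments.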

The subject of test [21] is L1210. Description: Antitumor activity was determined against the ip implanted L1210 leukemia in mice by 45-day survivors in mice at 5 mg/kg (treatment of 1-5qd schedule) dosage. To be noted: route intraperitoneal. It counts as functional, Mus musculus. Summed up:
as §3

The test system of test [22] is L1210. The test is described as follows: Antitumor activity was determined against the ip implanted L1210 leukemia in mice by percent increase in life span at 5 mg/kg (treatment of 1-5qd schedule) dosage. It is filed as functional, Mus musculus. As to conditions: route intraperitoneal. Summed up:
as §3

Test [23] deals with NSCLC. Description: Compound was tested for the inhibition of non- small cell lung cancer. To be noted: Homo sapiens. It is filed as functional, cell-based. Summed up: as §6
The subject of test [24] is L1210. Description: Antitumor activity against the ip implanted L1210 leukemia in mice expressed as optimal dose (1-5qd treatment schedule) required to produce greatest increase in life span was determined. It counts as functional, Mus musculus. Summed up:
as §4

The subject of test [25] is AMML. The test is described as follows: Compound was tested for the inhibition of AMML (acute myelomonocytic leukemia). It counts as functional, cell-based. As to conditions: Homo sapiens. Summed up:
as §6

The test system of test [26] is L1210. Description: Antitumor activity was determined against the ip implanted L1210 leukemia in mice by range in survival days at 5 mg/kg (treatment of 1-5qd schedule) dosage; Range is 8-9. It is filed as functional, Mus musculus. To be noted: route intraperitoneal. Summed up:
as §2

For test [27], the system named is HL-60. Description: Compound was tested for the inhibition of human HL60 Leukemia. It counts as functional, cell-based. Summed up:
as §6

In test [28] the test system is L1210. Description: Antitumor activity was determined against the ip implanted L1210 leukemia in mice by percent median survival rate (treated/control) at 5 mg/kg (treatment of 1-5qd schedule) dosage; 9.0/8.0. It counts as functional, Mus musculus. As to conditions: route intraperitoneal. Summed up:
as §2

The test system of test [29] is Glioblastoma cell line. Description: Compound was tested for the inhibition of glioblastoma. As to conditions: Homo sapiens. It counts as functional, cell-based. Summed up:
as §6

Test [30] has as its system Small cell lung cancer cell line. Description: Compound was tested for the inhibition of small cell lung cancer. It counts as functional, cell-based. To be noted: Homo sapiens. Summed up:
as §6

The structures appear in SMILES notation. A value given as a limit tells only on which side of the number the result lay.

Take `CCCCCCCCCCCCCCCC(=O)OC[C@H]1O[C@@H](n2ccc(N)nc2=O)[C@@H](O)[C@@H]1O`: the median survival time in [1] is 17.5 days; in test [10], 17.5 days; in test [14] it was over 45 days. Further, the figures for the Optimal dose in test [2], in [11] and in [15] were 100 mg, 200 mg/kg/day and 100 mg, respectively. Also, the Range is 12 in [3], 14 in test [8] and 28 in test [12]. For the same compound, the Weight change is on record as 2 g mouse-1 in test [4], -2.03 g mouse-1 in test [5] and 0.3 g mouse-1 in test [16]. Further, the ILS in test [6] is reported as 150; in test [17], over 275; in test [18], 150. For the same compound, the Survivors in test [7] stood at 1; in test [13], 4. For the same compound, the Active dose range in test [9] was determined as 100 mg/kg/day; in test [19], 50 mg/kg/day.
The term IC50 denotes the concentration that gives 50% inhibition. High values mean weaker potency, low ones greater potency. In general, T/C refers to the ratio of treated to control. As to `CCCCCCCCCCCCCCCCCCOC[C@H](COP(=O)([O-])OCC[N+](C)(C)C)OC` [(R)-EDELFOSINE], the IC50 amounted to 1.5 µM in [20]; 21 µM in [23]; 3.3 µM in test [25]; 2.5 µM in test [27]; 20 µM in test [29]; 24 µM in [30]. Besides, in test [21], the Survivors amounted to 0. The compound also gave an ILS in [22] of 13. In test [24], this compound gave an Optimal dose of 5 mg/kg/day. In test [26], this compound had a Range of 8. In test [28], this compound displayed a T/C of 9%.

The values above are taken from ChEMBL document CHEMBL1123247, “Nucleoside conjugates. 7. Synthesis and antitumor activity of 1-beta-D-arabinofuranosylcytosine conjugates of ether lipids” (J Med Chem, 1986).
